Reference: ChEMBL document CHEMBL1140728, “Synthesis and biological activity of human neuropeptide S analogues modified in position 2” (J Med Chem, 2008)
Non-standard residues stand in square brackets, D forms with d. Residues, ends and D or L forms follow the SMILES beside them. Phe(4-CF3) = N[C@@H](Cc1ccc(C(F)(F)F)cc1)C(=O)O; Bip = N[C@@H](Cc1ccc(-c2ccccc2)cc1)C(=O)O; Phe(4-Br) = N[C@@H](Cc1ccc(Br)cc1)C(=O)O; Phe(4-CN) = N#Cc1ccc(C[C@H](N)C(=O)O)cc1; Phe(4-Cl) = N[C@@H](Cc1ccc(Cl)cc1)C(=O)O; 1Nal = N[C@@H](Cc1cccc2ccccc12)C(=O)O; Atc(2S) = N[C@@]1(C(=O)O)CCc2ccccc2C1; Phe(2-Me) = Cc1ccccc1C[C@H](N)C(=O)O; Cha = N[C@@H](CC1CCCCC1)C(=O)O; Aic = NC1(C(=O)O)Cc2ccccc2C1; Nphe = O=C(O)CNCc1ccccc1

What was measured:
[1] = molecular target: T1, Neuropeptide S receptor (Mus musculus) (UniProt Q8BZP8); assay: Agonist activity at mouse recombinant NPS receptor expressed in HEK293 cells assessed as intracellular calcium mobilization relative to baseline; type: functional, cell-based
T1 sequence (whole entry): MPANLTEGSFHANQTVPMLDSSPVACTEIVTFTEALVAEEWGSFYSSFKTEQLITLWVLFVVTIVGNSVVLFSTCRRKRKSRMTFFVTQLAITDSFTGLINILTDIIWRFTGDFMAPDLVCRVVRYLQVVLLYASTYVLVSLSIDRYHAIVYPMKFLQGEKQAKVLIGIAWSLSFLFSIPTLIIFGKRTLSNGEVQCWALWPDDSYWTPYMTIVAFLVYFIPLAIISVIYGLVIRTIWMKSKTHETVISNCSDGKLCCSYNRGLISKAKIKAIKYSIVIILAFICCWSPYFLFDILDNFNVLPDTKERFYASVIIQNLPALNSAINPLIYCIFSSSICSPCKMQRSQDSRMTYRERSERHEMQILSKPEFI
Method in brief: (§1)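 HEK293 cells stably expressing mouse NPSR, kept in DMEM with 10% FBS, 2 mM L-glutamine and hygromycin (100 mg/L), were seeded at 50 000 cells/well. Next day they were loaded with Fluo-4 AM (3 µmol), probenecid (2.5 mmol) and 0.01% pluronic acid for 30 min at 37 °C. Agonist dilutions in HBSS/HEPES with 0.02% BSA were added, and FlexStation II fluorescence was read at 22 °C.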

Neuropeptide S receptor = molecular target: T2, Neuropeptide S receptor (Mus musculus, UniProt Q8BZP8); assay: Agonist activity at mouse recombinant NPS receptor expressed in HEK293 cells assessed as intracellular calcium mobilization; type: functional, cell-based; method in brief: as §1
T2 sequence (Q8BZP8 whole entry): T1 sequence (whole entry)

| Compound | Emax [1] [%] | EC50 (Neuropeptide S receptor) [nM] |
| --- | --- | --- |
| CSCC[C@H](NC(=O)CNC(=O)[C@@H](NC(=O)CNC(=O)[C@@H](NC(=O)CNC(=O)[C@H](CC(N)=O)NC(=O)[C@H](CCCNC(=N)N)NC(=O)[C@H](Cc1cccc2ccccc12)NC(=O)[C@@H](N)CO)C(C)C)[C@@H](C)O)C(=O)N[C@@H](CCCCN)C(=O)N[C@@H](CCCCN)C(=O)N[C@H](C(=O)N[C@@H](CO)C(=O)N[C@@H](Cc1ccccc1)C(=O)N[C@@H](CCC(N)=O)C(=O)N[C@@H](CCCNC(=N)N)C(=O)N[C@@H](C)C(=O)N[C@@H](CCCCN)C(=O)N[C@@H](CO)C(=O)O)[C@@H](C)O (H-S[1Nal]RNGVGTGMKKTSFQRAKS-OH) | 232 | 1.95 |
| CSCC[C@H](NC(=O)CNC(=O)[C@@H](NC(=O)CNC(=O)[C@@H](NC(=O)CNC(=O)[C@H](CC(N)=O)NC(=O)[C@H](CCCNC(=N)N)NC(=O)C1(NC(=O)[C@@H](N)CO)Cc2ccccc2C1)C(C)C)[C@@H](C)O)C(=O)N[C@@H](CCCCN)C(=O)N[C@@H](CCCCN)C(=O)N[C@H](C(=O)N[C@@H](CO)C(=O)N[C@@H](Cc1ccccc1)C(=O)N[C@@H](CCC(N)=O)C(=O)N[C@@H](CCCNC(=N)N)C(=O)N[C@@H](C)C(=O)N[C@@H](CCCCN)C(=O)N[C@@H](CO)C(=O)O)[C@@H](C)O (H-S[Aic]RNGVGTGMKKTSFQRAKS-OH) | 211 | 33.9 |
| CSCC[C@H](NC(=O)CNC(=O)[C@@H](NC(=O)CNC(=O)[C@@H](NC(=O)CNC(=O)[C@H](CC(N)=O)NC(=O)[C@H](CCCNC(=N)N)NC(=O)[C@]1(NC(=O)[C@@H](N)CO)CCc2ccccc2C1)C(C)C)[C@@H](C)O)C(=O)N[C@@H](CCCCN)C(=O)N[C@@H](CCCCN)C(=O)N[C@H](C(=O)N[C@@H](CO)C(=O)N[C@@H](Cc1ccccc1)C(=O)N[C@@H](CCC(N)=O)C(=O)N[C@@H](CCCNC(=N)N)C(=O)N[C@@H](C)C(=O)N[C@@H](CCCCN)C(=O)N[C@@H](CO)C(=O)O)[C@@H](C)O (H-S[Atc(2S)]RNGVGTGMKKTSFQRAKS-OH) | 257 | 11.2 |
| CSCC[C@H](NC(=O)CNC(=O)[C@@H](NC(=O)CNC(=O)[C@@H](NC(=O)CNC(=O)[C@H](CC(N)=O)NC(=O)[C@H](CCCNC(=N)N)NC(=O)[C@H](Cc1ccc(-c2ccccc2)cc1)NC(=O)[C@@H](N)CO)C(C)C)[C@@H](C)O)C(=O)N[C@@H](CCCCN)C(=O)N[C@@H](CCCCN)C(=O)N[C@H](C(=O)N[C@@H](CO)C(=O)N[C@@H](Cc1ccccc1)C(=O)N[C@@H](CCC(N)=O)C(=O)N[C@@H](CCCNC(=N)N)C(=O)N[C@@H](C)C(=O)N[C@@H](CCCCN)C(=O)N[C@@H](CO)C(=O)O)[C@@H](C)O (H-S[Bip]RNGVGTGMKKTSFQRAKS-OH) | 170 | 20 |
| CSCC[C@H](NC(=O)CNC(=O)[C@@H](NC(=O)CNC(=O)[C@@H](NC(=O)CNC(=O)[C@H](CC(N)=O)NC(=O)[C@H](CCCNC(=N)N)NC(=O)[C@H](CC1CCCCC1)NC(=O)[C@@H](N)CO)C(C)C)[C@@H](C)O)C(=O)N[C@@H](CCCCN)C(=O)N[C@@H](CCCCN)C(=O)N[C@H](C(=O)N[C@@H](CO)C(=O)N[C@@H](Cc1ccccc1)C(=O)N[C@@H](CCC(N)=O)C(=O)N[C@@H](CCCNC(=N)N)C(=O)N[C@@H](C)C(=O)N[C@@H](CCCCN)C(=O)N[C@@H](CO)C(=O)O)[C@@H](C)O (H-S[Cha]RNGVGTGMKKTSFQRAKS-OH) | 221 | 1.35 |
| CSCC[C@H](NC(=O)CNC(=O)[C@@H](NC(=O)CNC(=O)[C@@H](NC(=O)CNC(=O)[C@H](CC(N)=O)NC(=O)[C@H](CCCNC(=N)N)NC(=O)CN(Cc1ccccc1)C(=O)[C@@H](N)CO)C(C)C)[C@@H](C)O)C(=O)N[C@@H](CCCCN)C(=O)N[C@@H](CCCCN)C(=O)N[C@H](C(=O)N[C@@H](CO)C(=O)N[C@@H](Cc1ccccc1)C(=O)N[C@@H](CCC(N)=O)C(=O)N[C@@H](CCCNC(=N)N)C(=O)N[C@@H](C)C(=O)N[C@@H](CCCCN)C(=O)N[C@@H](CO)C(=O)O)[C@@H](C)O (H-S[Nphe]RNGVGTGMKKTSFQRAKS-OH) | 246 | 15.5 |
| CSCC[C@H](NC(=O)CNC(=O)[C@@H](NC(=O)CNC(=O)[C@@H](NC(=O)CNC(=O)[C@H](CC(N)=O)NC(=O)[C@H](CCCNC(=N)N)NC(=O)[C@H](Cc1ccccc1C)NC(=O)[C@@H](N)CO)C(C)C)[C@@H](C)O)C(=O)N[C@@H](CCCCN)C(=O)N[C@@H](CCCCN)C(=O)N[C@H](C(=O)N[C@@H](CO)C(=O)N[C@@H](Cc1ccccc1)C(=O)N[C@@H](CCC(N)=O)C(=O)N[C@@H](CCCNC(=N)N)C(=O)N[C@@H](C)C(=O)N[C@@H](CCCCN)C(=O)N[C@@H](CO)C(=O)O)[C@@H](C)O (H-S[Phe(2-Me)]RNGVGTGMKKTSFQRAKS-OH) | 222 | 1.86 |
| CSCC[C@H](NC(=O)CNC(=O)[C@@H](NC(=O)CNC(=O)[C@@H](NC(=O)CNC(=O)[C@H](CC(N)=O)NC(=O)[C@H](CCCNC(=N)N)NC(=O)[C@H](Cc1ccc(Br)cc1)NC(=O)[C@@H](N)CO)C(C)C)[C@@H](C)O)C(=O)N[C@@H](CCCCN)C(=O)N[C@@H](CCCCN)C(=O)N[C@H](C(=O)N[C@@H](CO)C(=O)N[C@@H](Cc1ccccc1)C(=O)N[C@@H](CCC(N)=O)C(=O)N[C@@H](CCCNC(=N)N)C(=O)N[C@@H](C)C(=O)N[C@@H](CCCCN)C(=O)N[C@@H](CO)C(=O)O)[C@@H](C)O (H-S[Phe(4-Br)]RNGVGTGMKKTSFQRAKS-OH) | 309 | 0.646 |
| CSCC[C@H](NC(=O)CNC(=O)[C@@H](NC(=O)CNC(=O)[C@@H](NC(=O)CNC(=O)[C@H](CC(N)=O)NC(=O)[C@H](CCCNC(=N)N)NC(=O)[C@H](Cc1ccc(C(F)(F)F)cc1)NC(=O)[C@@H](N)CO)C(C)C)[C@@H](C)O)C(=O)N[C@@H](CCCCN)C(=O)N[C@@H](CCCCN)C(=O)N[C@H](C(=O)N[C@@H](CO)C(=O)N[C@@H](Cc1ccccc1)C(=O)N[C@@H](CCC(N)=O)C(=O)N[C@@H](CCCNC(=N)N)C(=O)N[C@@H](C)C(=O)N[C@@H](CCCCN)C(=O)N[C@@H](CO)C(=O)O)[C@@H](C)O (H-S[Phe(4-CF3)]RNGVGTGMKKTSFQRAKS-OH) | 286 | 2.57 |
| CSCC[C@H](NC(=O)CNC(=O)[C@@H](NC(=O)CNC(=O)[C@@H](NC(=O)CNC(=O)[C@H](CC(N)=O)NC(=O)[C@H](CCCNC(=N)N)NC(=O)[C@H](Cc1ccc(C#N)cc1)NC(=O)[C@@H](N)CO)C(C)C)[C@@H](C)O)C(=O)N[C@@H](CCCCN)C(=O)N[C@@H](CCCCN)C(=O)N[C@H](C(=O)N[C@@H](CO)C(=O)N[C@@H](Cc1ccccc1)C(=O)N[C@@H](CCC(N)=O)C(=O)N[C@@H](CCCNC(=N)N)C(=O)N[C@@H](C)C(=O)N[C@@H](CCCCN)C(=O)N[C@@H](CO)C(=O)O)[C@@H](C)O (H-S[Phe(4-CN)]RNGVGTGMKKTSFQRAKS-OH) | 296 | 3.31 |
| CSCC[C@H](NC(=O)CNC(=O)[C@@H](NC(=O)CNC(=O)[C@@H](NC(=O)CNC(=O)[C@H](CC(N)=O)NC(=O)[C@H](CCCNC(=N)N)NC(=O)[C@H](Cc1ccc(Cl)cc1)NC(=O)[C@@H](N)CO)C(C)C)[C@@H](C)O)C(=O)N[C@@H](CCCCN)C(=O)N[C@@H](CCCCN)C(=O)N[C@H](C(=O)N[C@@H](CO)C(=O)N[C@@H](Cc1ccccc1)C(=O)N[C@@H](CCC(N)=O)C(=O)N[C@@H](CCCNC(=N)N)C(=O)N[C@@H](C)C(=O)N[C@@H](CCCCN)C(=O)N[C@@H](CO)C(=O)O)[C@@H](C)O (H-S[Phe(4-Cl)]RNGVGTGMKKTSFQRAKS-OH) | 298 | 0.708 |
